Assay outcomes (PubChem BioAssay)
In the library only some 4.6% were active in any assay of this set; here they are far more common.
GPR7 antag: human neuropeptides B/W receptor 1 antagonism | inhibition, % at 4.4 µM | AID 1861 | P48145 | actives 1.1% (n = 290,000) | GPR7-expressing cells, fluorescence antagonist assay; in the data active means inhibition above about 16%, passing the limit was not always enough;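 further: cells stimulated with the agonist NPW; 0% = agonist with vehicle and 100% = vehicle without agonist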
Target sequence (P48145 whole entry, looked up): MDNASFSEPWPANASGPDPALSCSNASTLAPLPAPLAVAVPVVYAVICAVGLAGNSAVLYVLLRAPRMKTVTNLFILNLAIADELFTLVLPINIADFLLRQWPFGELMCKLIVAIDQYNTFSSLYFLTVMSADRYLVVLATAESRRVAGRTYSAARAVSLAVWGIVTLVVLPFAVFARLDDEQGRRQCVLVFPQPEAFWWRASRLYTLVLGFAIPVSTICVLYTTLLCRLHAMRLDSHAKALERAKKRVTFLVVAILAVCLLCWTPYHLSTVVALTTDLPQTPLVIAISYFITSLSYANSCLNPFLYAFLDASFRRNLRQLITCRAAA
TAAR1 ag: agonists of human TAAR1. AID 624467. CHO RD-HGA16 TAAR1, Fluo-8 calcium fluorescence; vehicle wells 0%, saturating PEA agonist 100%. actives 0.99% (n = 360,000). Q96RJ0. activation, % at 3 µM;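 active means activation above the mean activation of all test compounds in the run plus 3 SD, cut at about 38% in these data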
Target sequence (Q96RJ0 whole entry, looked up): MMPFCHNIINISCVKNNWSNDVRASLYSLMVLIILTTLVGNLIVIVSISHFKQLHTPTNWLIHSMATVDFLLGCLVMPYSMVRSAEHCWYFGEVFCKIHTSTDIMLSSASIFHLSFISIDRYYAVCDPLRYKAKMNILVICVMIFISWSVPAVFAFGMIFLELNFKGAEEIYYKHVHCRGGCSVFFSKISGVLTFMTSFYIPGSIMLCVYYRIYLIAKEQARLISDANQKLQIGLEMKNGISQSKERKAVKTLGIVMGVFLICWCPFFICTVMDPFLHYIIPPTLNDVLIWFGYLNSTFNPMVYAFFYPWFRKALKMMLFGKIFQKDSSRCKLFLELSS
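Benchmarks: low control DMSO, high control PEA (EC100); System: CHO RD-HGA16 cells carrying human TAAR1 plus Gα16; Detection: Fluo-8 fluorescence, 5 s baseline then 140 s kinetic read; Schedule: 17-24 h plating, Fluo-8 75 min 37 °C, 30 min RT; Read-out basis: % activation from peak over basal fluorescence ratio, DMSO-to-PEA scaled.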
OX1R antag-1: antagonists of human orexin 1 receptor (OX1R); O43613; OX1R-expressing cells, FRET antagonist read-out; inhibition, % at 6.6 µM; actives 1.8% (n = 330,000); in the data active means inhibition mostly above about 38%, no sharp cut-off; inactive means mostly below about 40%;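 further: 0% = agonist challenge alone and 100% = reference antagonist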
CHO parental Ca: counter-screen: ATP calcium response change in parental CHO cells; parental CHO-K1, ATP-induced calcium, Fluo-8 fluorescence; inhibition, % at 5.6 µM; actives 0.63% (n = 330,000); AID 463079;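 active means inhibition above that plate's mean sample inhibition plus 3 SD, cut at about 26% in these data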;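 further: 0% = ATP-challenged DMSO wells and 100% = DMSO wells without ATP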
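Assay system: parental CHO cells; Read-out basis: percent inhibition of ATP-evoked calcium rise, normalized to controls; Benchmarks: ATP and no-ATP DMSO wells; Compound dosing: single nominal dose of 5.6 µM per compound; Signal: Fluo-8 calcium dye fluorescence; Also added: ATP as calcium-mobilizing challenge; Repeats: singlicate.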
OX1R antag-2: antagonists of human orexin 1 receptor. CHO/OX1R cells, Fluo-8 calcium fluorescence, orexin A. actives 0.43% (n = 330,000). inhibition, % at 5 µM. O43613;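 active means inhibition above its plate's threshold, mean inhibition of all tested compounds on the plate plus 3 SD, cut at about 37% in these data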;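 further: 0% = orexin A challenge wells and 100% = SB-334867-A antagonist wells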
TAAR1 antagonist: antagonists of human TAAR1 | CHO RD-HGA16 TAAR1, Fluo-8 calcium fluorescence, antagonist | actives 1.5% (n = 360,000) | Q96RJ0 | inhibition, % at 3 µM;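 active means inhibition above a per-plate cutoff, the mean inhibition of test compounds on that plate plus 3 SD, cut at about 49% in these data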;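 further: 0% = DMSO plus EC80 beta-PEA response and 100% = DMSO alone without agonist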
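System: CHO RD-HGA16 cells bearing hTAAR1. Reagent: EC80 β-phenethylamine stimulus. Schedule: seeding 17-24 h prior, 75-min 37 °C, 30-min RT dye loading. Signal: Fluo-8 intracellular calcium dye fluorescence, real-time kinetic reads. Read-out: % inhibition from peak post-agonist over basal fluorescence ratio. Benchmarks: vehicle wells and EC80 agonist wells. Replicates: n of 1.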
GPR7 antag cf: human GPR7 antagonism, confirmation assay; shares compounds with GPR7 antag; GPR7-expressing cells, calcium fluorescence antagonist mode; inhibition, % at 4.4 µM; actives 52% (n = 2,400); in the data active means inhibition above about 24%;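 further: stimulated with the GPR7 agonist NPW; 0% = agonist plus vehicle and 100% = vehicle alone without agonist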
MCHR1 antag: MCHR1 (human) antagonism in GPR7 counter-screen; shares compounds with GPR7 antag; MCHR1-expressing cells, fluorescence antagonist assay; inhibition, % at 4.4 µM; actives 62% (n = 2,400); in the data active means inhibition above about 22%;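 further: 0% = vehicle with agonist and 100% = vehicle without agonist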
An asterisk follows results filed as active; / = no result given.

SMILES	GPR7 antag	TAAR1 ag	OX1R antag-1	CHO parental Ca	OX1R antag-2	TAAR1 antagonist	GPR7 antag cf	MCHR1 antag
Cc1ccc(OCCn2c(CCCO)nc3ccccc32)cc1	23*	16	13	-6	-21	-17	11	7
O=C(O)CCC1C(=O)NC(=O)CC1c1ccccc1 (centres undefined)	/	0	/	/	/	8	/	/
O=C(OCC(=O)N1CCN(c2ccccc2)CC1)c1ccc(O)cc1O	26*	4	19	2	4	-28	15	6
O=C(Nc1ccc2ncccc2c1)c1ccccc1Br	-17	/	11	-11	-11	/	/	/
COC(=O)[C@]12CCCCC=C1N(CCC1=CCCCC1)C(=O)[C@H](CC(=O)N1CCOCC1)C2	/	3	/	/	/	7	/	/
CC1(C(=O)O)CCCN(C(=O)C2(c3ccc(Cl)cc3)CCCC2)C1 (centres undefined)	/	2	/	/	/	-5	/	/
O=[N+]([O-])c1ccc(N2CCN(c3ccc(F)cc3)CC2)nc1	47*	2	2	3	1	-7	45*	56*
Cc1ccccc1CN1CCN(C(=O)[C@H]2O[C@@H](n3cnc4c(N)ncnc43)[C@H](O)[C@@H]2O)CC1	/	0	/	/	/	10	/	/
Cc1cccc(CN2CCNC2=O)c1	21*	3	9	-14	-2	6	-3	-6
Cc1ccc(N(C(=O)c2csnn2)C(C(=O)NC2CCCC2)c2ccncc2)c(C)c1 (centres undefined)	41*	6	13	-14	-16	-7	-7	-7
O=C(c1ccc2c(c1)OCO2)N(Cc1ccco1)C1(C(=O)NC2CCCCC2)CCCCC1	41*	12	9	-35	-28	-10	40*	42*
CC(Oc1ccccc1)C(=O)N1CCN=C1SCc1cccc(F)c1 (centres undefined)	11	9	9	-12	-17	10	/	/
Cc1cc(OCC(=O)Nc2ccncc2)ccc1Br	23*	12	49	41*	48*	14	36*	50*
CCOc1ccc(Cl)cc1-c1cc(C(=O)Nc2ccc(C(C)C)cc2)[nH]n1	/	-1	/	/	/	-36	/	/
CCOC(=O)c1c(C)[nH]c(C(=O)OCC(=O)Nc2ccc(Cl)cn2)c1C	/	1	0	-6	-11	4	/	/
CCOC(=O)[C@]12CCC=C1N(Cc1ccc3c(c1)OCO3)C(=O)[C@H](CC(=O)N1CCN(C(=O)c3ccco3)CC1)C2	/	5	/	/	/	1	/	/
CCCCC(=O)Nc1ccnc(-c2cccnc2)n1	-16	6	9	4	-12	-18	/	/
CCCC[N+](CC#CCO)(CC#Cc1ccccc1)CCCC	25*	1	5	-2	5	-26	25*	26*
O=C(Nc1ccc(N2CCN(c3ncccc3C(F)(F)F)CC2)nc1)c1cccs1	21*	22	22	17	8	75*	35*	81*
CN1CCC(NCCC(c2ccc(F)cc2)c2ccc(Cl)cc2)CC1 (centres undefined)	47*	15	/	/	/	19	43*	41*
C[C@H](O)[C@@H]1C(=O)N2CCc3c([nH]c4cccc(-c5ccccc5)c34)[C@@H]2C[C@@H]1N(C)C(=O)c1ccco1	/	0	/	/	/	5	/	/
CCCCCCCCCCOC(=O)Cn1c(COc2ccccc2C)[n+](C)c2ccccc21	28*	/	0	43*	53*	/	83*	88*
Cc1noc(C)c1COc1ccc(C(=O)OCC(N)=O)cc1	-1	4	8	-4	-13	0	/	/
Cc1cc(Cl)ccc1C(O)c1ncc(-c2ccc(C(F)(F)F)cc2)[nH]1 (centres undefined)	/	2	/	/	/	38	/	/
CCN(c1ccccc1)S(=O)(=O)c1ccc(NC(=O)c2nc(S(C)(=O)=O)ncc2Cl)cc1	98*	/	20	46*	62*	/	97*	102*
SMILES	GPR7 antag	TAAR1 ag	OX1R antag-1	CHO parental Ca	OX1R antag-2	TAAR1 antagonist	GPR7 antag cf	MCHR1 antag
COCCNC(=O)C1(C)CCCN(CCC(=O)c2ccc(Br)cc2)C1 (centres undefined)	/	0	/	/	/	11	/	/
CN(C)CCCNc1nc2sc3c(c2c(=O)n1CCc1ccccc1)CCCCC3	29*	21	7	11	-10	4	51*	65*
Nc1nc2c(ncn2[C@@H]2O[C@H](C(=O)N[C@H](Cc3ccccc3)C(=O)NCc3ccc4c(c3)OCO4)[C@@H](O)[C@H]2O)c(=O)[nH]1	/	6	/	/	/	-32	/	/
O=C(NC1CCCC1)C(c1ccc(F)cc1)N(Cc1ccccc1)C(=O)c1csnn1 (centres undefined)	23*	-4	15	-18	-37	0	32*	22*
COc1cccc2c1OC1(N3CCOCC3)CCCCC1C2C[N+](=O)[O-] (centres undefined)	/	1	/	/	/	-23	/	/
Cc1ccc(N2C(=O)[C@@H]3Cc4ccccc4CN3C2=O)cc1	-10	22	7	-4	-15	-6	/	/
Cn1nnnc1Sc1ncnc2scc(-c3ccc(Cl)cc3)c12	/	-1	11	-22	-34	-1	/	/
C/C(=N\NC(=O)CNC(=O)c1ccco1)c1ccc(Br)cc1	24*	0	16	9	-10	-19	18	10
COc1ccc(C(C(=O)NC2CCCCC2)N(C(=O)c2ccco2)c2ccccc2OC)cc1 (centres undefined)	29*	9	14	-24	-22	-4	17	14
CCC(NC(=O)c1ccc2nc(Cc3ccc(OC)cc3)oc2c1)c1ccncc1 (centres undefined)	46*	9	19	24	3	33	39*	70*
C[C@@H]1ON(C)[C@H]2C[C@H]3c4[nH]c5c(-c6cc(Cl)cc(Cl)c6)cccc5c4CCN3C(=O)[C@@H]12	/	0	/	/	/	-9	/	/
COC(=O)c1sc(N)c(C(=O)OC)c1COC(=O)c1c(C)noc1C	23*	6	8	-8	-25	-13	9	15
Cc1nnc(NCc2n[nH]c(=O)c3ccccc23)c2ccccc12	22*	8	1	-7	-20	-10	6	-7
CC(O)CNCCCOc1ccc(Cl)cc1C(C)(C)C (centres undefined)	21*	24	1	-7	-14	-17	38*	45*
CCOC(=O)Cc1csc(NC(=O)COc2ccc(N(C)S(=O)(=O)c3ccc(C)cc3)cc2)n1	32*	10	25	-1	5	17	27*	67*
